In the library only some 1.7% were active in any assay of this set; here they are far more common.
PLCb3 inh = PLC-beta3 (human) inhibition, primary screen | Q01970 | Purified PLC-beta3, fluorogenic substrate, fluorescence | inhibition, % at 12.2 µM | actives 0.18% (n = 370,000) | AID 720704; in the data active = inhibition above about 11%
Rpn11 inh = blocks the human proteasome subunit Rpn11; actives 0.59% (n = 360,000); AID 588493; human 26S proteasome, Ub4-pepOG fluorescence polarization; 20S core pre-blocked with epoxomicin; inhibition, % at 20 µM;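 active = inhibition at 20 µM, scaled to each plate's controls, above about 33%, limit read from the data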
PLCg1 inh = inhibitors of human phospholipase C gamma1. P19174. purified PLC-gamma1, fluorogenic substrate, fluorescence. actives 0.84% (n = 370,000). inhibition, % at 12.2 µM
UCH37 inh = blocks the human deubiquitinase UCH37. Q9Y5K5. actives 0.33% (n = 330,000). AID 588478. inhibition, % (no concentration beside the values). purified proteasome/UCH37, Ub-AMC cleavage fluorescence;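 active = mean inhibition over replicate wells above about 20%, limit read from the data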
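System: Proteasome-associated human UCH37 deubiquitinase; Input: 0.15 nM proteasome in added enzyme buffer; Also added: Ub-AMC substrate from 1 µM stock; Incubation: 30 min compound-proteasome preincubation then 25 min substrate reaction, room temperature; Detection: fluorescence, ex 355 nm, em 460 nm; Read-out: % inhibition of Ub-AMC cleavage fluorescence; Benchmarks: no-proteasome and no-compound wells.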
PLCg1 ctr = counter-screen for PLC-beta3 inhibitors: inhibitors of human PLC-gamma1. shares compounds with PLCg1 inh. purified PLC-gamma1, fluorogenic substrate, fluorescence. inhibition, % at 12.3 µM. actives 3.1% (n = 3,300)
PLCb3 confirm = confirmation of human PLC-beta3 inhibitors; purified PLC-beta3, fluorogenic substrate fluorescence; actives 1% (n = 3,300); shares compounds with PLCg1 inh; inhibition, % at 12.3 µM; in the data active = inhibition above about 11%
Numbers stand for hits; n = inactive; x = no result shown. Rule as the data show it, unless noted: active = inhibition above about 9.5%; inactive = the rest.

SMILES	PLCb3 inh	Rpn11 inh	PLCg1 inh	UCH37 inh	PLCg1 ctr	PLCb3 confirm
O=C(Cn1cnc2sc3c(c2c1=O)CCCC3)NCCC(=O)N1CCC2(CC1)OCCO2	n	n	9.7	n	n	n
CCC(C)C1NC(=O)C(NC(=O)C(CC(C)C)N(C)C(=O)C2CCCN2C(=O)C(C)O)C(C)OC(=O)C(Cc2ccc(OC)cc2)N(C)C(=O)C2CCCN2C(=O)C(CC(C)C)NC(=O)[C@H](C)C(=O)[C@H](C(C)C)OC(=O)CC1O (stereo not given in full)	n	n	18.4	x	n	n
CN(C)CC1CSCCC1(O)c1ccccc1Cl (stereo not given)	n	n	9.9	n	n	n
COC(=O)C12OCC34C(CC5C(C)=C(O)C(=O)CC5(C)C3C(O)C1O)OC(=O)C(OC(=O)/C=C(\C)C(C)C)C24 (stereo not given)	n	n	13.1	x	n	n
CC(=NN=C(N)N)c1ccccc1	x	x	x	n	x	x
CCC12CN3CCN(CC(C3)C1=NNC(=O)c1ccncc1)C2	x	x	x	n	x	x
O=C(c1cccs1)C1CN2CCC1CC2 (stereo not given)	n	n	10.2	n	n	n
COc1ccccc1-n1c(-c2ccoc2)nc2ccccc2c1=O	10.6	n	n	n	n	n
Cc1cccc(CS(=O)(=O)Cc2ccc(C(=O)N3CCC4(CC3)OCCO4)o2)c1	11.4	n	13.8	n	n	n
COc1cc2[nH]c(=O)n(-c3cccc(Cl)c3)c(=O)c2cc1OC	n	n	n	n	x	x
Cc1cc(NC(=O)CCl)nn1C	n	n	13.5	n	n	n
COc1ccccc1OCCCn1cc(C(C)=O)c2ccccc21	n	n	12.7	n	n	n
COc1cc(C=Nn2cnnc2)ccc1OC(=O)N(C)C	x	x	x	n	x	x
O=C1CN=C(c2ccccc2)c2c(sc3c2CCCC3)N1	n	n	11.4	n	n	n
C#CC1(O)CCC2C3CCC4=CC(=NOCC(=O)NCC(=O)NC(C(=O)O)C(C)C)CC[C@]4(C)C3CC[C@@]21C (stereo not given in full)	x	x	x	n	x	x
O=C(c1ccc(CS(=O)(=O)c2ccccc2)o1)N1CCC2(CC1)OCCO2	n	n	n	n	x	x
CC(=NNP(=S)(c1ccccc1)c1ccccc1)c1ccc(O)cc1O	x	x	x	n	x	x
NC(N)=NN=Cc1ccc(N2CCOCC2)cc1	x	x	x	n	x	x
O=C1NCN(c2ccccc2)C12CCN(C(CCc1ccccc1)c1nnnn1C1CCCC1)CC2 (stereo not given)	n	n	11.1	x	n	n
CCC(=O)N1CCN(CCN=Cc2c(O)n(C)c(=O)n(C)c2=O)CC1	n	n	n	n	x	x
CC(C)C(=O)N1CCN(CCN=Cc2c(O)n(C)c(=O)n(C)c2=O)CC1	n	n	11.0	n	n	n
O=C1NCN(c2ccccc2)C12CCN(C(CCc1ccccc1)c1nnnn1C1CCCCC1)CC2 (stereo not given)	n	n	n	x	x	x
CC(=O)C1C2c3ccccc3OC1(C)N=c1sc(=Cc3cnn(C)c3)c(=O)n12 (stereo not given)	x	x	x	n	x	x
O=c1[nH]c2ccccc2c(=O)n1-c1ccc(Cl)cc1Cl	11.2	n	n	x	n	14.2
Nc1ccc(C(=O)NN=C2CN3CCC2CC3)cc1	x	x	x	n	x	x
SMILES	PLCb3 inh	Rpn11 inh	PLCg1 inh	UCH37 inh	PLCg1 ctr	PLCb3 confirm
OC(CC#CCN1CCCCCC1)(c1ccccc1)C1CCCC1 (stereo not given)	n	n	n	n	x	x
O=C1NCN(c2ccccc2)C12CCN(C(c1ccccc1OC(F)(F)F)c1nnnn1C1CCCCC1)CC2 (stereo not given)	n	n	n	x	x	x
Cc1ccc(OCCOc2cccc(C=C3C(=O)NC(=O)NC3=O)c2)cc1	n	n	11.3	x	n	n
CN(C)CC#CCC(O)(c1ccccc1)C1CCCC1 (stereo not given)	12.8	n	n	n	n	n
Oc1cccc(C=NNP(=S)(c2ccccc2)c2ccccc2)c1	x	x	x	n	x	x
C#CCCC[C@@H]1OC(=O)CNC(=O)C([C@@H](C)CC)NC(=O)[C@@H]2CCCN2C(=O)C([C@@H](C)CC)OC(=O)[C@H](Cc2ccccc2)N(C)C(=O)[C@H](C(C)C)NC(=O)C1(C)C (stereo not given in full)	n	n	n	x	x	x
CC(=NO)c1ccc2ccc3ccccc3c2c1	x	x	x	n	x	x
FC(F)(F)c1ccc(CNCCc2ccc3c(c2)OCO3)cc1	n	n	10.9	n	n	n
O=C1NCN(c2ccccc2)C12CCN(C(c1ccccc1OC(F)(F)F)c1nnnn1C1CCCC1)CC2 (stereo not given)	n	n	10.6	x	n	n

Screening data deposited in PubChem BioAssay by several laboratories.
